# Test results as given in ChEMBL document CHEMBL1158530, “Phosphate ester derivatives of homocamptothecin: synthesis, solution stabilities and antitumor activities” (Bioorg Med Chem, 2010).
# The source made the active and inactive calls. The rule behind the calls is not given here.
# Key:
# MDA-MB-435 = experiment: Cytotoxicity against human MDA-MB-435 cells after 72 hrs by MTT assay; type: functional, cell-based; conditions: MDA-MB-435, 72 h
# In short: (§1)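 A549, MDA-MB-435 and LOVO cells seeded at 6000–10,000 per well. Treated in triplicate with graded drug concentrations for 72 h at 37 °C. Viability read by MTT; IC50 taken from the dose–response curve.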
# LoVo = experiment: Cytotoxicity against human LoVo cells after 72 hrs by MTT assay; type: functional, cell-based; in short: as §1
# A549 [1] = experiment: Cytotoxicity against human A549 cells after 72 hrs by MTT assay; type: functional, cell-based; conditions: A549, 72 h; in short: as §1
# A549 [2] = experiment: Antitumor activity against human A549 cells xenografted in BALB/c mouse assessed as inhibition of tumor growth at 50 mg/kg, ip relative to control; type: functional; conditions: route intraperitoneal, read-out: TGI
# In short: (§2)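 Male BALB/c nude mice (18-20g) implanted subcutaneously in right axilla with A549 cells. Treatment started at day 17 when tumors reached about 100–300 mm³. Single ip injection on day 17, six mice per group, eight controls. Caliper length and width every 4 days, TV = 1/2 × a × b². Sacrificed day 35, tumors removed; growth inhibition relative to placebo controls.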
# Bos taurus [3] = species: Bos taurus; experiment: Inhibition of calf thymus topoisomerase 1-mediated relaxation of Escherichia coli pBR322 plasmid DNA at 1 uM after 15 mins by cleavable complex assay
# In short: (§3)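 Calf thymus Topo I (0.5 U) with 0.25 μg supercoiled pBR322 in Topo I buffer containing BSA, with or without drug, 37 °C for 15 min. Stopped with 0.5% SDS final. Run on 0.8% agarose gel in TAE, 120 V for 40 min, stained with ethidium bromide, viewed under UV.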
# Bos taurus [4] = species: Bos taurus; experiment: Inhibition of calf thymus topoisomerase 1-mediated relaxation of Escherichia coli pBR322 plasmid DNA after 15 mins by cleavable complex assay
# In short: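 Calf thymus Topo I (0.5 U) incubated with 0.25 μg supercoiled pBR322 DNA in Topo I buffer with 0.1% BSA stock, with or without drug at 1, 10 and 50 μM, 37 °C for 15 min. Stopped with SDS (0.5% final). Products resolved on 0.8% agarose gel in TAE (120 V, 40 min), ethidium bromide stained, imaged under UV.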
# A549 [5] = experiment: Antitumor activity against human A549 cells xenografted in ip dosed BALB/c mouse assessed as tumor regression; type: functional, organism-based; in short: as §2
# [6] = Chemical stability assessed as compound remaining at pH 7.4 after 24 hrs by modified HPLC method; type: physicochemical; conditions: buffer, read-out: Stability
# In short: (§4)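 Drug in DMSO (2 mM, 430 μL) added to 70 μL of aqueous solution preincubated 5 min at 37 °C. Samples held at 37 °C, pH 3.0 or pH 7.4. Percent of initial phosphate-form concentration followed by modified HPLC.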
# [7] = Chemical stability assessed as compound remaining at pH 3.0 after 24 hrs by modified HPLC method; type: physicochemical; conditions: buffer, read-out: Stability; in short: as §4
# A549 [8] = experiment: Antitumor activity against human A549 cells xenografted in BALB/c mouse assessed as inhibition of tumor growth at 6.25 to 25 mg/kg, ip relative to control; type: functional; conditions: dose mg/kg 6.25-25; route intraperitoneal; in short: as §2
# A549 [9] = experiment: Antitumor activity against human A549 cells xenografted in BALB/c mouse assessed as inhibition of tumor growth at 25 mg/kg, ip relative to control; type: functional; conditions: route intraperitoneal, read-out: TGI; in short: as §2
# Bos taurus [10] = species: Bos taurus; experiment: Inhibition of calf thymus topoisomerase 1-mediated relaxation of Escherichia coli pBR322 plasmid DNA at 100 uM after 15 mins by cleavable complex assay; in short: as §3
SMILES,IC50 (MDA-MB-435),IC50 (LoVo),IC50 (A549 [1]),further results
CC[C@@]1(O)C(=O)OCc2c1cc1n(c2=O)Cc2cc3c(CN(C)C)c(O)ccc3nc2-1 [TOPOTECAN],< 0.001 µM,0.02 µM,0.04 µM,
CCc1c2c(nc3ccc(OC(=O)N4CCC(N5CCCCC5)CC4)cc13)-c1cc3c(c(=O)n1C2)COC(=O)[C@]3(O)CC [IRINOTECAN],1.14 µM,4.99 µM,4.61 µM,inhibition in vivo at 50 mg/kg (A549 [2]): 51%
CC[C@@]1(O)CC(=O)OCc2c1cc1n(c2=O)Cc2c-1nc1ccc(OP(=O)(OC(C)C)OC(C)C)cc1c2C,3.4 µM,5.56 µM,11.4 µM,
CC[C@@]1(O)C(=O)OCc2c1cc1n(c2=O)Cc2cc3ccccc3nc2-1,,,,inhibition (Bos taurus [3]): inactive
CCOP(=O)(O)Oc1ccc2nc3c(c(C)c2c1)Cn1c-3cc2c(c1=O)COC(=O)C[C@]2(O)CC,5.26 µM,7.24 µM,11.4 µM,
CCCCCCCCCCCCCCCCOP(=O)(OCCCCCCCCCCCCCCCC)Oc1ccc2nc3c(c(C)c2c1)Cn1c-3cc2c(c1=O)COC(=O)C[C@]2(O)CC,> 100 µM,> 100 µM,> 100 µM,
CC[C@@]1(O)CC(=O)OCc2c1cc1n(c2=O)Cc2c-1nc1ccc(OP(=O)(O)OCc3ccccc3)cc1c2C,10.8 µM,9.31 µM,29.4 µM,
CC[C@@]1(O)CC(=O)OCc2c1cc1n(c2=O)Cc2c-1nc1ccc(O)cc1c2C,< 0.001 µM,0.01 µM,0.03 µM,inhibition (Bos taurus [4]): Dose-dependent effect
CC[C@@]1(O)CC(=O)OCc2c1cc1n(c2=O)Cc2c-1nc1ccc(OP(=O)(OCC(F)(F)F)OCC(F)(F)F)cc1c2C,0.22 µM,5.42 µM,15.5 µM,
CCCCCOP(=O)(OCCCCC)Oc1ccc2nc3c(c(C)c2c1)Cn1c-3cc2c(c1=O)COC(=O)C[C@]2(O)CC,0.72 µM,1.19 µM,2.3 µM,Activity (A549 [5]): Dose-dependent effect; remaining at 24 h [6]: 91%; inhibition in vivo at 50 mg/kg (A549 [2]): 42%; remaining at 24 h [7]: 100%
CCOP(=O)(OCC)Oc1ccc2nc3c(c(C)c2c1)Cn1c-3cc2c(c1=O)COC(=O)C[C@]2(O)CC,0.79 µM,1.26 µM,8.05 µM,
CCCCOP(=O)(OCCCC)Oc1ccc2nc3c(c(C)c2c1)Cn1c-3cc2c(c1=O)COC(=O)C[C@]2(O)CC,0.51 µM,0.91 µM,2.84 µM,TGI (A549 [8]): 25%; inhibition in vivo at 25 mg/kg (A549 [9]): 59%; Activity (A549 [5]): Dose-dependent effect; remaining at 24 h [6]: 95%; inhibition (Bos taurus [10]): Active; remaining at 24 h [7]: 100%
